Measured values as given in ChEMBL document CHEMBL4196123, “Discovery of an Orally Bioavailable Dual PI3K/mTOR Inhibitor Based on Sulfonyl-Substituted Morpholinopyrimidines” (ACS Med Chem Lett, 2018).
The source made the active and inactive calls. No cut-off for these calls is given here.

Legend:
Cytochrome P450 2B6 = Cytochrome P450 2B6 (Homo sapiens, UniProt P20813); experiment: Inhibition of CYP2B6 in human liver microsomes using bupropion as substrate pretreated for 5 mins followed by NADPH addition and measured after 10 mins by LC-MS analysis; assay type: ADME
Cytochrome P450 2B6, sequence (P20813 whole entry): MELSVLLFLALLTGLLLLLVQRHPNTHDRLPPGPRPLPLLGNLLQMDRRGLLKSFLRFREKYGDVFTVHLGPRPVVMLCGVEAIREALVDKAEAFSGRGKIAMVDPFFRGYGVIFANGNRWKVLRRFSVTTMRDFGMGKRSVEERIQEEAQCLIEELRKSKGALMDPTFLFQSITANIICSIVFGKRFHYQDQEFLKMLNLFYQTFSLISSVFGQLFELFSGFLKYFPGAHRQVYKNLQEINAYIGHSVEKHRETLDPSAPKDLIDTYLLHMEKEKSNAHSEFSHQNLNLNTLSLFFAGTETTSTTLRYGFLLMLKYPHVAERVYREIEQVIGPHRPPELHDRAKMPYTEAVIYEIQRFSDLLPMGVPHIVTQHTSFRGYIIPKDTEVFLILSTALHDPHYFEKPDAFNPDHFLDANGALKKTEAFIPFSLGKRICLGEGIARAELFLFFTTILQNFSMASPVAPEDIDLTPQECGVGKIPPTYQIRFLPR

[1] = Apparent permeability across basolateral to apical side in human Caco2 cells measured after 90 mins by LC-MS/MS analysis; assay type: ADME, cell-based; conditions: Caco-2
[2] = Apparent permeability across apical to basolateral side in human Caco2 cells measured after 90 mins by LC-MS/MS analysis; assay type: ADME, cell-based; conditions: Caco-2
Mus musculus [3] = experiment: Toxicity in Balb/c nu/nu mouse xenografted with human HT-29 cells harboring PIK3CA P449T mutant assessed as body weight loss at 7.5 mg/kg, po administered daily via gavage for 27 days relative to control; assay type: organism-based; conditions: in vivo, 648 h
In short: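 Balb/c nu/nu mice with HT-29 xenografts (mean tumor about 240 mm³) received daily oral gavage for 27 days. Body weight change was measured and plotted over time. Mean ± SEM, n = 6.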

[4] = Clearance in CD1 mouse at 5 mg/kg, iv by LC-MS/MS analysis; assay type: ADME, organism-based; conditions: in vivo
[5] = Half life in CD1 mouse at 10 mg/kg, po administered via gavage by LC-MS/MS analysis; assay type: ADME, organism-based; conditions: in vivo
[6] = Intrinsic clearance in mouse liver microsomes at […] pretreated up to 45 mins followed by NADPH addition and measured by LC-MS/MS analysis; assay type: ADME, microsome; conditions: read-out: CLH
[7] = AUClast in CD1 mouse at 5 mg/kg, iv by LC-MS/MS analysis; assay type: ADME, organism-based; design: dose 5 mg/kg, time 0 - last, route intravenous; conditions: in vivo
Cytochrome P450 3A4 [8] = molecular target: T1, Cytochrome P450 3A4 (Homo sapiens, UniProt P08684); experiment: Inhibition of CYP3A4 in human liver microsomes using midazolam as substrate pretreated for 5 mins followed by NADPH addition and measured after 5 mins by LC-MS analysis; assay type: ADME
T1 sequence (P08684 whole entry): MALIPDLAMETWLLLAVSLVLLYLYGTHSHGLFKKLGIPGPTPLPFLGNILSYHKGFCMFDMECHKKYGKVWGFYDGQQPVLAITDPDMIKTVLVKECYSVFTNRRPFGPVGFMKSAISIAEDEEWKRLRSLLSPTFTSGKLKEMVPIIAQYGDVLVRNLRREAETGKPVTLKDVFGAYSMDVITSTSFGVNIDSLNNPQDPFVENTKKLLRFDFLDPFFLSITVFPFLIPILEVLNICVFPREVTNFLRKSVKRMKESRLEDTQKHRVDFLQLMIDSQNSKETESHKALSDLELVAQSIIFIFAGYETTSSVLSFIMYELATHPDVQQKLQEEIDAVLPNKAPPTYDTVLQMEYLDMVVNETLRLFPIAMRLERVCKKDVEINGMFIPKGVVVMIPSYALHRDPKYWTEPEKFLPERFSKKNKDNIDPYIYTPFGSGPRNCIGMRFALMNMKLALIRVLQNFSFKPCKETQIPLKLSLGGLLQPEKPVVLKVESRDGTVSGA

Cytochrome P450 3A4 [9] = molecular target: T1, Cytochrome P450 3A4; experiment: Inhibition of CYP3A4 in human liver microsomes using testosterone as substrate pretreated for 5 mins followed by NADPH addition and measured after 5 mins by LC-MS analysis; assay type: ADME
Cytochrome P450 2D6 = Cytochrome P450 2D6 (Homo sapiens, UniProt P10635); experiment: Inhibition of CYP2D6 in human liver microsomes using bufuralol as substrate pretreated for 5 mins followed by NADPH addition and measured after 10 mins by LC-MS analysis; assay type: ADME
[10] = molecular target: PI3-kinase p110-delta/p85-alpha (Homo sapiens, UniProt O00329); experiment: Inhibition of recombinant human full-length N-terminal His6-tagged p110delta/recombinant human full length p85alpha expressed in baculovirus infected Sf21 insect cells using PIP2 as substrate measured after 1 hr by Alexa633 Tracer-based fluorescence polarization assay
[11] = Volume of distribution at steady state in CD1 mouse at 5 mg/kg, iv by LC-MS/MS analysis; assay type: ADME, organism-based; conditions: in vivo, read-out: Vdss
[12] = Efflux ratio of apparent permeability from basolateral to apical side over apical to basolateral side in human Caco2 cells after 90 mins by LC-MS/MS analysis; assay type: ADME, cell-based; conditions: Caco-2
[13] = Intrinsic clearance in human liver microsomes at […] pretreated up to 45 mins followed by NADPH addition and measured by LC-MS/MS analysis; assay type: ADME, microsome; conditions: read-out: CLH
Mus musculus [14] = experiment: Toxicity in Balb/c nu/nu mouse xenografted with human HT-29 cells harboring PIK3CA P449T mutant assessed as survival at 7.5 mg/kg, po administered daily via gavage for 27 days measured post last dose; assay type: organism-based; conditions: in vivo, 648 h
In short: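 Balb/c nu/nu mice carrying HT-29 xenografts (PIK3CA P449T), dosed by daily oral gavage for 27 days starting when mean tumor size was about 240 mm³, alongside a vehicle group. Survival was recorded after the 27-day treatment. Body weight change was measured over time. n = 6 per group, mean ± SEM, Dunnett's multiple comparison test.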

HT-29 = experiment: Antitumor activity against human HT-29 cells harboring PIK3CA P449T mutant xenografted in Balb/c nu/nu mouse assessed as tumor growth inhibition at 7.5 mg/kg, po administered daily via gavage for 27 days relative to control; assay type: functional; conditions: HT-29, po, 648 h, read-out: TGI
In short: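 Balb/c nu/nu mice carrying HT-29 xenografts were dosed by daily oral gavage for 27 days, starting when mean tumor size was about 240 mm³; vehicle group as control. Tumor volume estimated over time, and TGI calculated after 27 days. Mean ± SEM, n = 6. Dunnett's multiple comparison test.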

[15] = molecular target: PI3-kinase p110-alpha/p85-alpha (Homo sapiens, UniProt P42336, E542K); experiment: Inhibition of recombinant human His-tagged p85alpha/p110alpha E542K mutant expressed in insect cells
[16] = Tmax in CD1 mouse at 10 mg/kg, po administered via gavage by LC-MS/MS analysis; assay type: ADME, organism-based; conditions: in vivo
MCF7 = experiment: Antiproliferative activity against human MCF7 cells harboring PIK3CA E545K mutant after 72 hrs by MTT assay; assay type: functional, cell-based; conditions: MCF7, 72 h
[17] = Inhibition of PI3K in human PC3 cells assessed as reduction in AKT phosphorylation at Ser473 measured after 2 hrs by fluorescence assay; assay type: cell-based; conditions: PC-3, 2 h
Cytochrome P450 2C8 = Cytochrome P450 2C8 (Homo sapiens, UniProt P10632); experiment: Inhibition of CYP2C8 in human liver microsomes using paclitaxel as substrate pretreated for 5 mins followed by NADPH addition and measured after 10 mins by LC-MS analysis; assay type: ADME
Cytochrome P450 2C8, sequence (P10632 whole entry, canonical isoform): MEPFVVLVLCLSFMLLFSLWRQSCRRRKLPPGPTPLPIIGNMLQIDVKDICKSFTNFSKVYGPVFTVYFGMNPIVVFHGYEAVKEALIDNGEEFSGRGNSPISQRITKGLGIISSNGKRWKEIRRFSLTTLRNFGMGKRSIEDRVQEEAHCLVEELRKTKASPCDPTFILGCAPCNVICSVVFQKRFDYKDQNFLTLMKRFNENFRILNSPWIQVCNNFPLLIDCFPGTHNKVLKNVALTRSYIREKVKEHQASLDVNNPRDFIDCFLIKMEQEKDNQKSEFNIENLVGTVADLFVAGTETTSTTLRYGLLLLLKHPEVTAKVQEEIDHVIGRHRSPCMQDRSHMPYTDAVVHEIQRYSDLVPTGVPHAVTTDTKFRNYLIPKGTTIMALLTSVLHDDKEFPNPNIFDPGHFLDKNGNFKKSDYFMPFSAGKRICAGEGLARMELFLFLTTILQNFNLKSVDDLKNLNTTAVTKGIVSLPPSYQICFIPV

[18] = molecular target: Phosphatidylinositol 4,5-bisphosphate 3-kinase catalytic subunit alpha isoform (Homo sapiens, UniProt P42336, H1047R); experiment: Inhibition of p110alpha H1047R mutant (unknown origin)
[19] = molecular target: Voltage-gated inwardly rectifying potassium channel KCNH2 (Homo sapiens, UniProt Q12809); experiment: Inhibition of recombinant human ERG expressed in CHO cells by automated whole cell patch clamp Qpatch method; assay type: cell-based
Cytochrome P450 2C19 = Cytochrome P450 2C19 (Homo sapiens, UniProt P33261); experiment: Inhibition of CYP2C19 in human liver microsomes using S-Mephenytoin as substrate pretreated for 5 mins followed by NADPH addition and measured after 45 mins by LC-MS analysis; assay type: ADME
[20] = molecular target: Serine/threonine-protein kinase ATR (Homo sapiens) (UniProt Q13535); experiment: Inhibition of ATR in human HT-29 cells assessed as reduction in camptothecin-induced Chk1 phosphorylation at Ser345 residue at 10 uM pretreated for 1 hr followed by camptothecin addition; assay type: cell-based
Serine/threonine-protein kinase ATR (Homo sapiens), sequence (Q13535 whole entry, looked up): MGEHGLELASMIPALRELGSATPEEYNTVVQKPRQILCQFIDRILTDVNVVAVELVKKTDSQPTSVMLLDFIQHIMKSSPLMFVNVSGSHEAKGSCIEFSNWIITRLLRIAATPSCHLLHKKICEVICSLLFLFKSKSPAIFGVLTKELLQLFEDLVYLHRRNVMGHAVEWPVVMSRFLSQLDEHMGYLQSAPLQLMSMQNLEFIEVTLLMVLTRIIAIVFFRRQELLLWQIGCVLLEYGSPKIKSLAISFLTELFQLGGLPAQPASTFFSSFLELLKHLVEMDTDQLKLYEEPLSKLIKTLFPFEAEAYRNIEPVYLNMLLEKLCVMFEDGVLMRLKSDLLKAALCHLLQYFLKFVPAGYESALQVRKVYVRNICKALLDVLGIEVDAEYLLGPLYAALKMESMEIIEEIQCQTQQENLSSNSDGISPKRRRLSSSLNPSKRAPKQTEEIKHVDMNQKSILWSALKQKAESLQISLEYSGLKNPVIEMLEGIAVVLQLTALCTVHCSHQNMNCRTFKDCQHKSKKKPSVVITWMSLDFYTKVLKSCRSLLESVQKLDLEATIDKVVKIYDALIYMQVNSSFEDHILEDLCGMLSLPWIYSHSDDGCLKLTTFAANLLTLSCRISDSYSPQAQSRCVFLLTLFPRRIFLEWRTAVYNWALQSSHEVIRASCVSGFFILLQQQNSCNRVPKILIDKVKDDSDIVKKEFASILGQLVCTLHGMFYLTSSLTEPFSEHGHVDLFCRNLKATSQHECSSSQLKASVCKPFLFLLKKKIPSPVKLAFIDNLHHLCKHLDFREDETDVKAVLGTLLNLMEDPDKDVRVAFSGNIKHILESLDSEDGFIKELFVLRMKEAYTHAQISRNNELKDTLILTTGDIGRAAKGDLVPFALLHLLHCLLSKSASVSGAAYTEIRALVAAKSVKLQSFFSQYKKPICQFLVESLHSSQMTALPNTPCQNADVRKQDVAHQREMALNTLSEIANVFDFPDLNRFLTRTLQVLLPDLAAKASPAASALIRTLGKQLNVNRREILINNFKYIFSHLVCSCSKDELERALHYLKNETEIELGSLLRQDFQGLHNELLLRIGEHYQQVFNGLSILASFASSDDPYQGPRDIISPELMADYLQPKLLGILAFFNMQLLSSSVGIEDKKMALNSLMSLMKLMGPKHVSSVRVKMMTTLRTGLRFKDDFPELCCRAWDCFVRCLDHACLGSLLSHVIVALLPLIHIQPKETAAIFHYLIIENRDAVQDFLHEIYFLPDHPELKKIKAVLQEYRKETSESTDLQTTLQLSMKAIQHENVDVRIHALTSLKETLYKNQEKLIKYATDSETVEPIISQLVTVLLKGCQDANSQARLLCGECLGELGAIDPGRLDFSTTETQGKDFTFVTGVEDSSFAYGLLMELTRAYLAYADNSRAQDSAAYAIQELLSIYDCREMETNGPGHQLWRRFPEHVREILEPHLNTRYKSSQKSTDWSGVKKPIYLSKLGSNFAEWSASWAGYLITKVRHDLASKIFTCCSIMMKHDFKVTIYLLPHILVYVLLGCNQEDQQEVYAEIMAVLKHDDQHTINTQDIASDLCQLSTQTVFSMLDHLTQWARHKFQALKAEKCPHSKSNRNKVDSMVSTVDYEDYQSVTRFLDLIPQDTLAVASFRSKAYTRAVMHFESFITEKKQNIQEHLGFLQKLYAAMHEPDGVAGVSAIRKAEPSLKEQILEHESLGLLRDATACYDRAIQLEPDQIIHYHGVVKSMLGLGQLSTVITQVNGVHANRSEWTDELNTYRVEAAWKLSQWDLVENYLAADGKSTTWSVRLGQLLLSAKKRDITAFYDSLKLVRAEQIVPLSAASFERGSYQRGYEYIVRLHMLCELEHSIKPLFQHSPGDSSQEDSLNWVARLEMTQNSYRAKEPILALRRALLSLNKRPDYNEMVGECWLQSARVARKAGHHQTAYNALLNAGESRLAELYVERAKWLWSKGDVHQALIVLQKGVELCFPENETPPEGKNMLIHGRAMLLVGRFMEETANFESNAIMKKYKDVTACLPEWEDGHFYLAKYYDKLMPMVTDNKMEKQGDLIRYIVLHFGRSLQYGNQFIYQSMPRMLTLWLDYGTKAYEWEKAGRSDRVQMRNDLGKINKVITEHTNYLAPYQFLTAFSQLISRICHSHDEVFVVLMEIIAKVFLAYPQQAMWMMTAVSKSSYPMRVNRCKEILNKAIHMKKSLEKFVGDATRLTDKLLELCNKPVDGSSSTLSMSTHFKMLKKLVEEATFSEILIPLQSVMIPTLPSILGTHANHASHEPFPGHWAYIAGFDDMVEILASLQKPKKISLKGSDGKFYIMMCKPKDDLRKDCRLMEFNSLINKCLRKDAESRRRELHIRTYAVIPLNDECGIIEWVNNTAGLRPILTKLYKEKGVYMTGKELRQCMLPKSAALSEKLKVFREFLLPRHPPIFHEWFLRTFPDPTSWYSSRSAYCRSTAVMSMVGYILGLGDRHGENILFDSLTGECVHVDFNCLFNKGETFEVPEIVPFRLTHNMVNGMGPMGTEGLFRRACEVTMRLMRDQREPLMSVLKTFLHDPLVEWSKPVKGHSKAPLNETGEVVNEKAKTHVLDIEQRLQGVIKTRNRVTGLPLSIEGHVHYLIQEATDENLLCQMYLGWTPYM
In short: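 HT-29 cells were pretreated with compound for 1 h, then exposed to camptothecin to induce DNA damage. ATR activity was read as phosphorylation of its substrate Chk1, with total Chk1 and β-actin as internal controls. […] served as reference inhibitor.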

[21] = Half life in CD1 mouse at 5 mg/kg, iv by LC-MS/MS analysis; assay type: ADME, organism-based; conditions: in vivo
Cytochrome P450 1A2 = Cytochrome P450 1A2 (Homo sapiens, UniProt P05177); experiment: Inhibition of CYP1A2 in human liver microsomes using phenacetin as substrate pretreated for 5 mins followed by NADPH addition and measured after 10 mins by LC-MS analysis; assay type: ADME
Cytochrome P450 2C9 = Cytochrome P450 2C9 (Homo sapiens, UniProt P11712); experiment: Inhibition of CYP2C9 in human liver microsomes using diclofenac as substrate pretreated for 5 mins followed by NADPH addition and measured after 10 mins by LC-MS analysis; assay type: ADME
Cytochrome P450 2C9, sequence (P11712 whole entry): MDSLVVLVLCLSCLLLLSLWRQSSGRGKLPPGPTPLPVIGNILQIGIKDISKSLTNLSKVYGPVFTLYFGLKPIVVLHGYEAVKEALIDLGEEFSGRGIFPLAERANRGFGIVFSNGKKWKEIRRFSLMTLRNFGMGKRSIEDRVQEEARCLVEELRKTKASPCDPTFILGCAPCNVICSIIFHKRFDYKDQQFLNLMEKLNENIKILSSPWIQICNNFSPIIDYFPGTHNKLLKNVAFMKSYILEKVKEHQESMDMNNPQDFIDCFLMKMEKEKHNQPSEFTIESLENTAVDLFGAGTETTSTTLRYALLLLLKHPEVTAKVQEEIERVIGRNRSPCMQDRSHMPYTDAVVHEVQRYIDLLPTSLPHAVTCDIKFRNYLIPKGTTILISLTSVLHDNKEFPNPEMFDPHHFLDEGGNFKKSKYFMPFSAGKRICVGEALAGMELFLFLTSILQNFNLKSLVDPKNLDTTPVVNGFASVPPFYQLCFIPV

In the case of C[C@H]1COCCN1c1nc(-c2cnc(N)cc2F)cc(C2(S(C)(=O)=O)CC2)n1, the IC50 (Cytochrome P450 2B6) is reported as over 10 µM, the Papp B→A at 1.5 h [1] is reported as over 10 ×10⁻⁶ cm/s and the Papp A→B at 1.5 h [2] is reported as over 10 ×10⁻⁶ cm/s. The Activity (Mus musculus [3]) was 15%, the clearance [4] was 15.2 mL/min/kg and the half-life [5] was 172 min. It also gave a CLint scaled [6] of 40 to 140 mL/min/kg, an AUC(0-t) [7] of 5440 ng·h/mL and an IC50 (Cytochrome P450 3A4 [8]) of over 10 µM. It also gave an IC50 (Cytochrome P450 3A4 [9]) of over 10 µM, an IC50 (Cytochrome P450 2D6) of over 10 µM and an IC50 [10] of 46 nM. The Vd [11] was 1.4 L/kg, the efflux ratio at 1.5 h [12] was 0.66 and the CLint scaled [13] was 5 to 16 mL/min/kg. The Activity (Mus musculus [14]) was “Non-Toxic”, the inhibition in vivo at 7.5 mg/kg (HT-29) was 72.9% and the IC50 [15] was 11 nM. The Tmax [16] was 15 min, the IC50 (MCF7) was 11 nM and the IC50 [17] was 196 nM. It also gave an IC50 (Cytochrome P450 2C8) of over 10 µM, an IC50 [18] of 15 nM and an IC50 [19] of over 30 µM. The IC50 (Cytochrome P450 2C19) was over 10 µM, the inhibition [20] was “Active” and the half-life [21] was 95.4 min. The IC50 (Cytochrome P450 1A2) was over 10 µM and the IC50 (Cytochrome P450 2C9) was over 10 µM.
